pKi: −log10 of the molar value. Calls of active or inactive are those of the source. No cut-off for these calls is given here.
Assays:
[1] = target: T1, Sodium-dependent dopamine transporter (Homo sapiens, UniProt Q01959); assay: Inhibition of 2,5,6-[3H]-dopamine uptake at human DAT expressed in African green monkey COS7 cells at 10 uM incubated for 10 mins prior to radioligand addition measured after 5 mins by scintillation counting analysis; format: cell-based; details: COS-7
[2] = target: T2, Sodium-dependent noradrenaline transporter (Homo sapiens, UniProt P23975); assay: Inhibition of 2,5,6-[3H]-dopamine uptake at human NET expressed in African green monkey COS7 cells at 10 uM incubated for 10 mins prior to radioligand addition measured after 5 mins by scintillation counting analysis; format: cell-based; details: COS-7
[3] = target: T3, Sodium-dependent serotonin transporter (Homo sapiens, UniProt P31645); assay: Inhibition of 5-hydroxy[3H]tryptamine uptake at human SERT expressed in African green monkey COS7 cells incubated for 10 mins prior to radioligand addition measured after 5 mins by scintillation counting analysis; format: cell-based, COS-7
Target sequence in this assay (P31645 whole entry): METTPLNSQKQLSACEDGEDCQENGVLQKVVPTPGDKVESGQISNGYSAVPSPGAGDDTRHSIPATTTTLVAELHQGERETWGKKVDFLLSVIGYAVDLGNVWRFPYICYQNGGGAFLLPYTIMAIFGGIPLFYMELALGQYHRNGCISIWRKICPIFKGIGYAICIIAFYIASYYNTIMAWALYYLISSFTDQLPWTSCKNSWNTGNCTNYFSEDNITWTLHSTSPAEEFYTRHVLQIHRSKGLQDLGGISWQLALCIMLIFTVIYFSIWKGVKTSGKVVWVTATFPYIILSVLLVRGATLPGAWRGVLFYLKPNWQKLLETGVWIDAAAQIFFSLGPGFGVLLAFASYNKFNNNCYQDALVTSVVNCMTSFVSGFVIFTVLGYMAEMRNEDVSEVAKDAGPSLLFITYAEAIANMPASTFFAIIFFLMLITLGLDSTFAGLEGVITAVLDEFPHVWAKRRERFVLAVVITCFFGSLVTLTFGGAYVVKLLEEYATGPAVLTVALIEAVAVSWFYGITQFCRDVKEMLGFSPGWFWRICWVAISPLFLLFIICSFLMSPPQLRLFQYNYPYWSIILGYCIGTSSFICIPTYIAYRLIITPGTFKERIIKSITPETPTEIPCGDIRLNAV

[4] = target: T3, Sodium-dependent serotonin transporter; assay: Binding affinity to N-terminal EGFP-tagged SERT (unknown origin) expressed in HEK293 cells at 20 nM after 10 mins by confocal laser scanning microscopy; format: cell-based
Summary of the method: (§1)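 Live confocal imaging of HEK293 cells transiently expressing SERT with an N-terminal EGFP tag. Cells were incubated at room temperature with 20 nM ligand and imaged at 0, 1, 5, 10 or 20 min. Rhodamine signal was compared with the EGFP signal and merged with a transmission image. Paroxetine (100 μM) was coincubated as the specificity control. Three identical experiments were run.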
Target sequence in this assay (P31645 whole entry, looked up): as the sequence (P31645 whole entry) above

[5] = target: T3, Sodium-dependent serotonin transporter; assay: Selectivity ratio of ZP455 Ki to compound Ki for human SERT
Target sequence in this assay (P31645 whole entry, looked up): as the sequence (P31645 whole entry) above

[6] = target: T3, Sodium-dependent serotonin transporter; assay: Binding affinity to N-terminal EGFP-tagged SERT (unknown origin) expressed in HEK293 cells at 20 nM after 10 mins by confocal laser scanning microscopy in presence of SERT inhibitor paroxetine; format: cell-based; summary of the method: as §1
Target sequence in this assay (P31645 whole entry, looked up): as the sequence (P31645 whole entry) above

[7] = target: T3, Sodium-dependent serotonin transporter; assay: Binding affinity to N-terminal EGFP-tagged SERT (unknown origin) expressed in HEK293 cells at 20 nM by confocal laser scanning microscopy; format: cell-based; details: TDE = time-dependent effect; summary of the method: as §1
Target sequence in this assay (P31645 whole entry, looked up): as the sequence (P31645 whole entry) above

[8] = target: T3, Sodium-dependent serotonin transporter; assay: Displacement of [3H]-S-citalopram from human SERT expressed in African green monkey COS7 cells incubated for 10 mins prior to [3H]-S-citalopram addition measured after 2 hrs by scintillation counting analysis; format: cell-based, COS-7
Summary of the method: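 Competition binding at hSERT in transiently transfected COS7 cells with [3H]-S-citalopram (2 nM) as radioligand. IC50 came from nonlinear regression and was converted to Ki using a Kd for [3H]-S-citalopram determined in parallel. SE interval is from pKi ± SE. Values are means of three to four experiments, each in triplicate.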
Target sequence in this assay (P31645 whole entry): as above

[9] = target: T1, Sodium-dependent dopamine transporter; assay: Inhibition of 2,5,6-[3H]-dopamine uptake at human DAT expressed in African green monkey COS7 cells incubated for 10 mins prior to radioligand addition measured after 5 mins by scintillation counting analysis; format: cell-based, COS-7
Summary of the method: (§2)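 Uptake inhibition in transiently transfected COS7 cells, with 2,5,6-[3H]dopamine as substrate for both DAT and NET. IC50 came from nonlinear regression. Ki was calculated using the dopamine KM, which was determined in parallel. Values are means of three to four repeats, each in triplicate, with SE interval from pKI ± SE.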

[10] = target: T2, Sodium-dependent noradrenaline transporter; assay: Inhibition of 2,5,6-[3H]-dopamine uptake at human NET expressed in African green monkey COS7 cells incubated for 10 mins prior to radioligand addition measured after 5 mins by scintillation counting analysis; format: cell-based, COS-7; summary of the method: as §2

T2 sequence (P23975 whole entry): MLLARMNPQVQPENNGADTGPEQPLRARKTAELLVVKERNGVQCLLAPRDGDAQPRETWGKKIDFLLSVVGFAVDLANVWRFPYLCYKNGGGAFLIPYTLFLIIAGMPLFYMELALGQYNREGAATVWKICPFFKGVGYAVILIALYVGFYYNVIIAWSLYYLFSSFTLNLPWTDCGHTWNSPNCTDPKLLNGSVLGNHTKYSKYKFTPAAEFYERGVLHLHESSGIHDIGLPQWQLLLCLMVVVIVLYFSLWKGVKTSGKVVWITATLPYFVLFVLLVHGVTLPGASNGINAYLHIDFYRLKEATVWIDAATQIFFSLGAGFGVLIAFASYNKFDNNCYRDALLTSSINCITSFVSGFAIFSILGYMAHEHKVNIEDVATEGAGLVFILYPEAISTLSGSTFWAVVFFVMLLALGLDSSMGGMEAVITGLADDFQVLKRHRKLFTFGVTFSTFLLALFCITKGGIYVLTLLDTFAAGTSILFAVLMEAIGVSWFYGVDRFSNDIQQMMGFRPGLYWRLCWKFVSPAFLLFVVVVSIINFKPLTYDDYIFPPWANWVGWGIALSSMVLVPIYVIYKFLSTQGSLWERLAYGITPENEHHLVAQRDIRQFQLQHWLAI
T1 sequence (Q01959 whole entry): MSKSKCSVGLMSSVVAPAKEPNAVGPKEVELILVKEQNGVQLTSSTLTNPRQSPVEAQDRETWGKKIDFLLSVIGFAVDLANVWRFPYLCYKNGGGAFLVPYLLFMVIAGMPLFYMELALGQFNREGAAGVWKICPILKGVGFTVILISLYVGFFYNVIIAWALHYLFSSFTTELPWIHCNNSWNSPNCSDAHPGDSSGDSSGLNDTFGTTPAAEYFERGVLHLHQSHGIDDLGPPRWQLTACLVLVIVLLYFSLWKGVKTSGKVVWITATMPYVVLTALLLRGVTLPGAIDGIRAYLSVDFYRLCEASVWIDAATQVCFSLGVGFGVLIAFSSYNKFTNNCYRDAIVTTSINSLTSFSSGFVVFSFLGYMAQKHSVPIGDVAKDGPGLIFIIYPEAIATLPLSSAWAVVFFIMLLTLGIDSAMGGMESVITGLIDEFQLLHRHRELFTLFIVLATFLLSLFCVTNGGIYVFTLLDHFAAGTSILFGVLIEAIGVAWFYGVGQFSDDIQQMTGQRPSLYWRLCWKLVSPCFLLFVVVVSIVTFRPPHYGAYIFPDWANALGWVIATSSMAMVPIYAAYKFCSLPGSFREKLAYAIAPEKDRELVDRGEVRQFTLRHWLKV

Row | inhibition [1] | inhibition [2] | pKi [3] | Activity [4] | Ratio Ki [5] | Activity [6] | Activity [7] | pKi [8] | Structure (SMILES) | pKi [9] | pKi [10]
1 | inactive | inactive | 6.60 |  |  |  |  | 6.74 | CCN(CC)c1ccc2c(-c3ccc(S(=O)(=O)NCCCCCC(=O)NCCCCCN(C)CCC[C@@]4(c5ccc(F)cc5)OCc5cc(C#N)ccc54)cc3S(=O)(=O)[O-])c3ccc(=[N+](CC)CC)cc-3oc2c1 |  | 
2 | inactive | inactive | 7.43 |  |  |  |  | 7.96 | CCN(CC)c1ccc2c(-c3ccc(S(=O)(=O)NCCCCCC(=O)NCCCc4ccc5c(c4)CO[C@@]5(CCCN(C)C)c4ccc(F)cc4)cc3S(=O)(=O)[O-])c3ccc(=[N+](CC)CC)cc-3oc2c1 |  | 
3 | inactive | inactive | 6.85 |  |  |  |  | 7.96 | CCN(CC)c1ccc2c(-c3ccc(S(=O)(=O)NCCCCCC(=O)NCCCN(C)CCC[C@@]4(c5ccc(F)cc5)OCc5cc(C#N)ccc54)cc3S(=O)(=O)[O-])c3ccc(=[N+](CC)CC)cc-3oc2c1 |  | 

Second part, the molecule before the results:

Row | Structure (SMILES) | inhibition [1] | inhibition [2] | pKi [3] | Activity [4] | Ratio Ki [5] | Activity [6] | Activity [7] | pKi [8] | pKi [9] | pKi [10]
4 | CN(C)CCC[C@@]1(c2ccc(F)cc2)OCc2cc(C#N)ccc21 | inactive | inactive |  |  |  |  |  |  |  | 
5 | CCN(CC)c1ccc2c(-c3ccc(S(=O)(=O)NCCCCCC(=O)NCc4ccc5c(c4)CO[C@@]5(CCCN(C)C)c4ccc(F)cc4)cc3S(=O)(=O)[O-])c3ccc(=[N+](CC)CC)cc-3oc2c1 | inactive | inactive | 7.47 | Active | 75 | inactive | tde | 8.52 |  | 
6 | CCN(CC)c1ccc2c(-c3ccc(S(=O)(=O)NCCCCCC(=O)NCCN4C5CCC4[C@@H](C(=O)OC)[C@@H](c4ccc(Cl)c(Cl)c4)C5)cc3S(=O)(=O)[O-])c3ccc(=[N+](CC)CC)cc-3oc2c1 (stereo not given in full) |  |  | 7.03 |  |  |  |  |  | 7.70 | 7.04

From ChEMBL document CHEMBL3286311, “Novel and high affinity fluorescent ligands for the serotonin transporter based on (s)-citalopram” (ACS Med Chem Lett, 2014)
